Values after ≈ are worked out from the molar mass of the structure shown.
Experiments:
Bacillus subtilis = experiment: Antibacterial activity against Bacillus subtilis ATCC 530 after 24 hrs by two-fold serial dilution method; assay type: functional; details: ATCC 530, 24 h
Method in brief: (§1)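 Run in Mueller-Hinton medium, read by MTT method, with compounds tested in nutrient broth (NB) by two-fold serial dilution. Seeded broth containing microbial spores was prepared in NB from 24 h old cultures grown on nutrient agar.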

Escherichia coli = experiment: Antibacterial activity against Escherichia coli ATCC 25922 after 24 hrs by two-fold serial dilution method; assay type: functional; details: ATCC 25922, 24 h; method in brief: as §1
Staphylococcus aureus = experiment: Antibacterial activity against Staphylococcus aureus ATCC 25923 after 24 hrs by two-fold serial dilution method; assay type: functional; details: ATCC 25923, 24 h; method in brief: as §1
[1] = Inhibition of Staphylococcus aureus TyrRS compound preincubated for 10 mins by liquid scintillation counting in presence of L-ring-3,5-[3H]tyrosine
Pseudomonas aeruginosa = experiment: Antibacterial activity against Pseudomonas aeruginosa ATCC 27853 after 24 hrs by two-fold serial dilution method; assay type: functional; details: ATCC 27853, 24 h; method in brief: as §1
[2] = Toxicity in RBC (unknown origin) assessed as hemolysis; assay type: cell-based; details: erythrocyte

## COc1cccc(N2CCN(CCn3c([N+](=O)[O-])cnc3C)CC2)c1
Bacillus subtilis
  MIC: 0.805 µg/mL (≈ 2.33 µM)
Escherichia coli
  MIC: > 50 µg/mL
Staphylococcus aureus
  MIC: 0.656 µg/mL (≈ 1.9 µM)
[1]
  IC50: 7.65 µM
Pseudomonas aeruginosa
  MIC: > 50 µg/mL
[2]
  LC30: > 10000 µg/mL

## Cc1ncc([N+](=O)[O-])n1CCN1CCN(c2ccccc2)CC1
Bacillus subtilis
  MIC: 1.55 µg/mL (≈ 4.92 µM)
Escherichia coli
  MIC: > 50 µg/mL
Staphylococcus aureus
  MIC: > 50 µg/mL
[1]
  IC50: 20.5 µM
Pseudomonas aeruginosa
  MIC: > 50 µg/mL
[2]
  LC30: > 10000 µg/mL

## Cc1ncc([N+](=O)[O-])n1CCN1CCN(c2ccc(F)cc2)CC1
Bacillus subtilis
  MIC: > 50 µg/mL
Escherichia coli
  MIC: > 50 µg/mL
Staphylococcus aureus
  MIC: > 50 µg/mL
[1]
  IC50: 25.2 µM
Pseudomonas aeruginosa
  MIC: > 50 µg/mL
[2]
  LC30: > 10000 µg/mL

## Cc1ncc([N+](=O)[O-])n1CCN1CCN(c2cccc(Cl)c2Cl)CC1
Bacillus subtilis
  MIC: 14.4 µg/mL (≈ 37.4 µM)
Escherichia coli
  MIC: > 50 µg/mL
Staphylococcus aureus
  MIC: 11.1 µg/mL (≈ 28.9 µM)
[1]
  IC50: 13.6 µM
Pseudomonas aeruginosa
  MIC: > 50 µg/mL
[2]
  LC30: > 10000 µg/mL

## Cc1ncc([N+](=O)[O-])n1CCN1CCN(c2ccccc2Cl)CC1
Bacillus subtilis
  MIC: 0.142 µg/mL (≈ 0.406 µM)
Escherichia coli
  MIC: > 50 µg/mL
Staphylococcus aureus
  MIC: 0.203 µg/mL (≈ 0.58 µM)
[1]
  IC50: 0.0086 µM
Pseudomonas aeruginosa
  MIC: > 50 µg/mL
[2]
  LC30: > 10000 µg/mL

## Cc1ncc([N+](=O)[O-])n1CCN1CCN(c2ccccc2F)CC1
Bacillus subtilis
  MIC: > 50 µg/mL
Escherichia coli
  MIC: > 50 µg/mL
Staphylococcus aureus
  MIC: 17.1 µg/mL (≈ 51.3 µM)
[1]
  IC50: 23.4 µM
Pseudomonas aeruginosa
  MIC: > 50 µg/mL
[2]
  LC30: > 10000 µg/mL

## Cc1ncc([N+](=O)[O-])n1CCN1CCN(c2cccc(Cl)c2)CC1
Bacillus subtilis
  MIC: 2.57 µg/mL (≈ 7.34 µM)
Escherichia coli
  MIC: > 50 µg/mL
Staphylococcus aureus
  MIC: 1.8 µg/mL (≈ 5.15 µM)
[1]
  IC50: 10.5 µM
Pseudomonas aeruginosa
  MIC: > 50 µg/mL
[2]
  LC30: > 10000 µg/mL

## COc1ccccc1N1CCN(CCn2c([N+](=O)[O-])cnc2C)CC1
Bacillus subtilis
  MIC: 0.272 µg/mL (≈ 0.787 µM)
Escherichia coli
  MIC: > 50 µg/mL
Staphylococcus aureus
  MIC: 0.583 µg/mL (≈ 1.69 µM)
[1]
  IC50: 1.12 µM
Pseudomonas aeruginosa
  MIC: > 50 µg/mL
[2]
  LC30: > 10000 µg/mL

## Cc1ncc([N+](=O)[O-])n1CCN1CCN(c2cccc(C(F)(F)F)c2)CC1
Bacillus subtilis
  MIC: 3.29 µg/mL (≈ 8.58 µM)
Escherichia coli
  MIC: > 50 µg/mL
Staphylococcus aureus
  MIC: 18.1 µg/mL (≈ 47.2 µM)
[1]
  IC50: 15.3 µM
Pseudomonas aeruginosa
  MIC: > 50 µg/mL
[2]
  LC30: > 10000 µg/mL

## Cc1ccc(N2CCN(CCn3c([N+](=O)[O-])cnc3C)CC2)c(C)c1
Bacillus subtilis
  MIC: 4.31 µg/mL (≈ 12.6 µM)
Escherichia coli
  MIC: > 50 µg/mL
Staphylococcus aureus
  MIC: 1.61 µg/mL (≈ 4.69 µM)
[1]
  IC50: 12.6 µM
Pseudomonas aeruginosa
  MIC: > 50 µg/mL
[2]
  LC30: > 10000 µg/mL

## Cc1ncc([N+](=O)[O-])n1CCN1CCN(c2ccc(Cl)c(Cl)c2)CC1
Bacillus subtilis
  MIC: 6.83 µg/mL (≈ 17.8 µM)
Escherichia coli
  MIC: > 50 µg/mL
Staphylococcus aureus
  MIC: 11.6 µg/mL (≈ 30.1 µM)
[1]
  IC50: 16.2 µM
Pseudomonas aeruginosa
  MIC: > 50 µg/mL
[2]
  LC30: > 10000 µg/mL

## COc1ccc(N2CCN(CCn3c([N+](=O)[O-])cnc3C)CC2)cc1
Bacillus subtilis
  MIC: 0.033 µg/mL (≈ 0.0955 µM)
Escherichia coli
  MIC: > 50 µg/mL
Staphylococcus aureus
  MIC: 0.123 µg/mL (≈ 0.356 µM)
[1]
  IC50: 0.0067 µM
Pseudomonas aeruginosa
  MIC: > 50 µg/mL
[2]
  LC30: > 10000 µg/mL

## Cc1ncc([N+](=O)[O-])n1CCN1CCN(C(c2ccccc2)c2ccccc2)CC1
Bacillus subtilis
  MIC: 0.011 µg/mL (≈ 0.0271 µM)
Escherichia coli
  MIC: > 50 µg/mL
Staphylococcus aureus
  MIC: 0.003 µg/mL (≈ 0.0074 µM)
[1]
  IC50: 0.0024 µM
Pseudomonas aeruginosa
  MIC: > 50 µg/mL
[2]
  LC30: > 10000 µg/mL

## Cc1ncc([N+](=O)[O-])n1CCN1CCN(C(c2ccccc2)c2ccc(Cl)cc2)CC1 (configuration not stated)
Bacillus subtilis
  MIC: 0.185 µg/mL (≈ 0.421 µM)
Escherichia coli
  MIC: > 50 µg/mL
Staphylococcus aureus
  MIC: 0.593 µg/mL (≈ 1.35 µM)
[1]
  IC50: 1.72 µM
Pseudomonas aeruginosa
  MIC: > 50 µg/mL
[2]
  LC30: > 10000 µg/mL

## Cc1ncc([N+](=O)[O-])n1CCN1CCN(C(c2ccc(F)cc2)c2ccc(F)cc2)CC1
Bacillus subtilis
  MIC: > 50 µg/mL
Escherichia coli
  MIC: > 50 µg/mL
Staphylococcus aureus
  MIC: > 50 µg/mL
[1]
  IC50: 25.8 µM
Pseudomonas aeruginosa
  MIC: > 50 µg/mL
[2]
  LC30: > 10000 µg/mL

## O=C(N[C@H](CO)[C@H](O)c1ccc([N+](=O)[O-])cc1)C(Cl)Cl [CHLORAMPHENICOL]
Bacillus subtilis
  MIC: 0.078 µg/mL (≈ 0.241 µM)
Escherichia coli
  MIC: 0.064 µg/mL (≈ 0.198 µM)
Staphylococcus aureus
  MIC: 0.178 µg/mL (≈ 0.551 µM)

## CC1(C)S[C@@H]2[C@H](NC(=O)Cc3ccccc3)C(=O)N2[C@H]1C(=O)O [PENICILLIN G]
Bacillus subtilis
  MIC: 0.335 µg/mL (≈ 1 µM)
Escherichia coli
  MIC: 22.8 µg/mL (≈ 68.3 µM)
Staphylococcus aureus
  MIC: 1.02 µg/mL (≈ 3.06 µM)
Pseudomonas aeruginosa
  MIC: 18.6 µg/mL (≈ 55.7 µM)

From ChEMBL document CHEMBL3232728, “Synthesis, molecular docking and biological evaluation of metronidazole derivatives containing piperazine skeleton as potential antibacterial agents” (Bioorg Med Chem, 2014)
